Screening data: PubChem, several laboratories
Fh CTSL1 inh: counter-screen for PFM18AAP inhibitors: inhibitors of F. hepatica cathepsin L1. recombinant F. hepatica cathepsin L1, Z-Leu-Arg-MCA fluorescence. inhibition, % at 5.96 µM. 300,000 tested, 0.49% active;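 active means inhibition above the mean of all tested compounds plus 3 SD, set per screening campaign, cut at about 17% in these data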;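 further: 0% = plate median of test compound wells and 100% = 1 µM Z-Phe-Ala-diazomethylketone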
PP1 counter: counter-screen for PP5 inhibitors: inhibitors of human PP1-alpha. P62136. purified PP1alpha, OMFP fluorescence. inhibition, % at 6.7 µM. 320,000 tested, 0.9% active;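 active means inhibition above the mean inhibition of all tested compounds plus 3 SD, computed separately for each screening campaign, cut at about 15% in these data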
Target sequence (P62136 whole entry, looked up): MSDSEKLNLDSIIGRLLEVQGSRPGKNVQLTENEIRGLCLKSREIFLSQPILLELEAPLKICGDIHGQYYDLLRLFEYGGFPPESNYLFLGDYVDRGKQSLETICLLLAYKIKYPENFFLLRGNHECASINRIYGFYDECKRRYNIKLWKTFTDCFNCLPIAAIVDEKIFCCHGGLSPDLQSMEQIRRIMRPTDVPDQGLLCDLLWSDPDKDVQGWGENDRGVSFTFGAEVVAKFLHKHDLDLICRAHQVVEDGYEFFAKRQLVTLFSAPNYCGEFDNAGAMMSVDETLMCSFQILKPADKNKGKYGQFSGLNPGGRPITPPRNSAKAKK
PREPL inhibitor: inhibits the human prolyl oligopeptidase-like enzyme; Q4J6C6; recombinant PREPL, fluorescence polarization activity-based probe; inhibition, % at 5.96 µM; 320,000 tested, 0.68% active; in the data active means inhibition above about 43%;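 further: 0% = enzyme with DMSO and 100% = wells lacking enzyme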
UBC13 inh: inhibitors of human UBC13 polyubiquitin chain formation; P61088; 330,000 tested, 0.47% active; AID 485273; TR-FRET; inhibition, % at 20 µM; in the data active means inhibition above about 45%, passing the limit was not always enough
UCH37 inh: blocks the human deubiquitinase UCH37; purified proteasome/UCH37, Ub-AMC cleavage fluorescence; Q9Y5K5; inhibition, % (no concentration beside the values); 330,000 tested, 0.33% active;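 active means mean inhibition over replicate wells above about 20%, limit read from the data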;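 further: 0% = compound-free wells with enzyme and 100% = wells lacking proteasome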
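system = Proteasome-associated human UCH37 deubiquitinase | amount = 0.15 nM proteasome as dispensed | medium = pH 7.4 Tris-HCl (50 mM) with ovalbumin, ATP-MgCl2, DTT | incubation = 30 min preincubation with enzyme, 25 min cleavage at room temperature | detection = AMC fluorescence 355/460 nm | read-out basis = percent inhibition | controls = no-proteasome and no-compound wells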
PP5 inh: PP5 (human) phosphatase inhibition; purified PP5c, OMFP substrate fluorescence; 320,000 tested, 0.18% active; inhibition, % at 6.7 µM;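 active means inhibition above the campaign's mean inhibition across all tested compounds plus 3 SD, cut at about 9.5% in these data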;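 further: 0% = DMSO only and 100% = 100 µM cantharidin control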
Casp3 UBC13 ctr: inhibits human caspase-3 in UBC13 counter-screen. 1,400 tested, 4% active. shares compounds with UBC13 inh. inhibition, % at 20 µM. Recombinant caspase-3, Caspase-Glo 3/7 luminescence, 60 min. AID 488856;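 active means mean inhibition across replicates above about 26%, limit read from the data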;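 further: plate controls were DMSO with caspase-3 for no effect and DMSO wells lacking enzyme for full effect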
Target sequence (P42574 whole entry, looked up): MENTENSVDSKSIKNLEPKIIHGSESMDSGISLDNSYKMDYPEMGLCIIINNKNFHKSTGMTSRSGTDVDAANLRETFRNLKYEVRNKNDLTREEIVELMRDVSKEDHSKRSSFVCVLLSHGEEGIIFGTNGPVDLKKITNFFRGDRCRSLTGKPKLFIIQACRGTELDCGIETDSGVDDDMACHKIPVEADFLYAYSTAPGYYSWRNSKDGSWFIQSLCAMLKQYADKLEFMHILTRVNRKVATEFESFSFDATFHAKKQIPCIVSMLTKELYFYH
UBC13 conf: human UBC13 polyubiquitin inhibition, confirmed; shares compounds with UBC13 inh; inhibition, % at 10 µM; 1,400 tested, 68% active; AID 488859; UBC13 polyubiquitination, TR-FRET, biochemical; in the data active means inhibition above about 45%
UCH37 confirm: confirmation of human UCH37 deubiquitinating enzyme inhibitors. shares compounds with UCH37 inh. Proteasome-bound UCH37, Ub-AMC cleavage fluorescence. inhibition, % at 20 µM. 480 tested, 27% active. AID 624100;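 active means average inhibition over replicates above about 50%, so the earlier screening hit is confirmed, limit read from the data; inactive means the rest, counted as false positives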;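 further: based on cleavage rate fitted by regression over a 30 min kinetic read; 0% = proteasome plus Ub-AMC and 100% = Ub-AMC without proteasome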
An asterisk follows results filed as active; x = not tested or not shown. Compounds with a hit are over-represented: about 2.3% of the library has one in this group of screens.

SMILES	Fh CTSL1 inh	PP1 counter	PREPL inhibitor	UBC13 inh	UCH37 inh	PP5 inh	Casp3 UBC13 ctr	UBC13 conf	UCH37 confirm
NCCCNCCCCNCCCN	x	x	-3	93*	2	x	-3	73*	x
Cc1ccccc1C(=O)N1CCN(c2ccc(NC(=S)NC(=O)c3cccs3)cc2)CC1	2	4	23	86*	5	2	2	85*	x
CCCCN(C)CCNC(=O)c1cc2c(-c3cccc(OC)c3)nn(C)c2s1	6	-3	-34	46*	-81	-2	1	45	x
CN1CCN(C2Cc3ccccc3Sc3cc(C(F)(F)F)ccc32)CC1 (stereo not drawn)	0	5	-21	22	10	2	x	x	x
O=C1C=C(N(CCO)Cc2ccccc2)c2ccccc2C1=O	x	x	x	x	92*	x	x	x	111*
O=C1C=C(O)c2c(O)cccc2C1=O	1	2	10	-83	x	0	x	x	x
O=C1c2ccccc2C(=O)N1C/C=C/c1ccccc1	2	1	3	13	5	-1	x	x	x
COc1cc(C#Cc2c(-c3cncn3C)n(C)c3ccc(Br)cc23)cc(OC)c1	x	x	23	46*	0	x	-3	37	x
O=C1Cc2ccccc2C(=O)N1c1ccccc1	-2	2	-8	4	-6	3	x	x	x
CN(C)c1ccc(C(C(=O)NC2CCCCC2)N(Cc2ccco2)C(=O)c2snc(C(N)=O)c2N)cc1 (stereo not drawn)	-3	-1	3	7	68*	3	x	x	-21
CCCCNC(=S)N=Nc1c(O)[nH]c2ccccc12	1	1	7	85*	4	1	2	102*	x
Cc1ccoc1C(=O)NCCCNC(=O)c1occc1C	8	0	-6	-20	48*	3	x	x	6
COC(=O)c1c(NC(=S)NN2CCN(C)CC2)sc2c1CCC(C)C2 (stereo not drawn)	2	3	10	62*	7	3	4	91*	x
Cc1ccc(-n2c(=O)cc(N3CCc4ccccc4C3)[nH]c2=O)cc1	2	0	-7	-1	34*	-1	x	x	32
Fc1ccc2[nH]c3c(N4CCc5ccccc5C4)ncnc3c2c1	6	1	14	-5	-14	3	x	x	x
Nc1cc(-c2cccc([N+](=O)[O-])c2)[nH]n1	0	-1	10	5	39*	-1	x	x	6
Cc1ccc(NC(=O)C[n+]2ccn(C3=C([O-])c4ccccc4C3=O)c2)cc1	6	-1	35	74*	7	0	4	65*	x
O=C(O)CC1S/C(=N/N=Cc2ccc(-c3ccc(Cl)cc3[N+](=O)[O-])o2)NC1=O (stereo not drawn)	x	x	x	x	28*	x	x	x	17
COc1ccc(Cn2c(SCC(=O)NCc3ccco3)nc3ccsc3c2=O)cc1	4	-2	6	66*	-1	4	-4	74*	x
CCOc1cc2c(C#N)c(N3CCCCC3)nc(N)c2c(N)n1	2	6	27	-33	-96	5	x	x	x
COc1ccc(C=NNC(=O)c2c(C)n(C)c3ccc(OC)cc23)c(OC)c1	x	x	x	x	7	x	x	x	x
COc1cc(C(=O)Nc2cccc(S(=O)(=O)N3CCCC3)c2)cc(OC)c1C	2	-1	-13	75*	2	5	0	70*	x
CCC(=O)NC(c1cc(Cl)c2ccccc2c1O)C1CC1 (stereo not drawn)	x	-5	-1	84*	1	3	-1	72*	x
CCOc1ccc(CNC(=S)NN=Cc2ccncc2)cc1	x	x	x	x	44*	x	x	x	-11
COc1ccc(C(CNC(=O)c2cc3c(s2)CCC(C)C3)N2CCOCC2)cc1 (stereo not drawn)	x	-4	-6	-17	-1	1	x	x	x
SMILES	Fh CTSL1 inh	PP1 counter	PREPL inhibitor	UBC13 inh	UCH37 inh	PP5 inh	Casp3 UBC13 ctr	UBC13 conf	UCH37 confirm
O=C(CSCc1ccc([N+](=O)[O-])cc1)N/N=C/c1cccnc1	-2	0	-7	86*	x	4	-1	96*	x
CC(C)NC(=O)NC(=O)COC(=O)c1ccc([N+](=O)[O-])cc1Cl	1	-5	13	-2	-2	-1	x	x	x
C(=Nn1cnnc1)c1ccccc1OCCOc1ccccc1	x	x	x	x	1	x	x	x	x
O=C1Cc2ccccc2Sc2ccc(O)cc21	-3	2	1	51*	-12	6	-1	42	x
COc1ccc(Cl)cc1Nc1nc(NCCO)nc(N2CCCCC2)n1	5	6	5	62*	2	3	6	32	x
C#CCOCCOCCOCCNc1nc(N2CCN(C(=O)[C@H](CCCCN)n3cc(CN)nn3)CC2)nc(N2CCN(C(=O)[C@H](CCCCN)n3cc([C@@H](N)[C@H](C)CC)nn3)CC2)n1	x	x	15	109*	36*	x	-2	108*	4
CCOC(=O)c1cc(-c2ccc(N3CCOCC3)cc2)nn1-c1ccccc1	4	9	13	12	-3	-2	x	x	x
COc1ccc(C=NNC(=O)c2nc(-c3ccccc3)n(-c3ccccc3)n2)cc1	x	x	x	x	6	x	x	x	x
CCCc1nc2c(=O)n(C)c(=O)nc-2n(C)n1	x	x	x	x	100*	x	x	x	100*
COc1cc(C=NNC(=O)c2ccoc2C)cc(OC)c1O	x	x	x	x	3	x	x	x	x
CCCCNc1cc(C)nc(NCc2ccccc2)n1	0	1	-1	48*	-4	-1	-4	56*	x
CCc1ccc2nc(N(CCCN(C)C)C(=O)c3ccc(S(=O)(=O)N4CCc5ccccc5C4)cc3)sc2c1	0	17*	-8	87*	x	2	-1	114*	x
Cc1ccc(NC(=O)C2C3CCCC2C3c2ccccc2)cc1C (stereo not drawn)	3	-2	6	0	0	-1	x	x	x
O=C(NN=Cc1cc([N+](=O)[O-])ccc1O)c1ccc2c(c1)OCCO2	x	x	x	x	6	x	x	x	x
COc1ccc(Nc2nc(OC)nc(OC)n2)cc1	-3	2	3	-10	0	4	x	x	x
CCc1cccc(NC(=O)CSC2=NS(=O)(=O)c3ccccc32)c1	3	-1	-5	47*	9	-2	0	25	x
CC(C)(C)c1ccc2c(c1)C(=O)c1ccccc1C2=O	3	0	17	54*	5	0	96*	19	x
COc1cc(/C=C2/SC(=Nc3ccc(O)cc3)NC2=O)cc(OC)c1O	3	7	-23	48*	x	2	-3	47*	x
Cc1ccc(NC(=O)/C(=C/c2cccc([N+](=O)[O-])c2)NC(=O)C2CCCCC2)cc1	-1	5	-6	-1	0	1	x	x	x
